Target: T1, Lanosterol 14-alpha demethylase (Homo sapiens, UniProt Q16850)
T1 sequence (Q16850 whole entry): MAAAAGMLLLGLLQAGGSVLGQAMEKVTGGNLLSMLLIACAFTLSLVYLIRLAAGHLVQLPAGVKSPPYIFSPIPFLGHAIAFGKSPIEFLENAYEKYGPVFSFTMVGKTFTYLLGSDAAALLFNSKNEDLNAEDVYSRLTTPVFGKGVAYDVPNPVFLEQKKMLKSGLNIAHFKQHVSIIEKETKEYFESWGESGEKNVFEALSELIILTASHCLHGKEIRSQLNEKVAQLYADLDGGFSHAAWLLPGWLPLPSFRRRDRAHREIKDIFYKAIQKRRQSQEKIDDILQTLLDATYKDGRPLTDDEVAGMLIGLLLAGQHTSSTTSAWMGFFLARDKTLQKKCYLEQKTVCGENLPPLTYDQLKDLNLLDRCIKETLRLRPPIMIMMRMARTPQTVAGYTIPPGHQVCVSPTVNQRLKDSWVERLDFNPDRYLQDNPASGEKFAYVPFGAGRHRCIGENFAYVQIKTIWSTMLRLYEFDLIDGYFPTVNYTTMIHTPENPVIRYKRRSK
Experiment: Inhibition of human CYP51 expressed in Topp 3 cells by lanosterol demethylase assay
Outline: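 0.5 ml phosphate buffer pH 7.4 with KCN, NADPH regenerating system, 60 min at 37 °C. Triene product extracted and quantified by chromatography (ergosterol internal standard). IC50 read from plot of % activity remaining vs concentration.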

- IC50: > 200 µM
SMILES: O=c1c(CC[S+]([O-])c2ccccc2)c(O)n(-c2ccccc2)n1-c1ccccc1 (stereo unspecified) [1,2-Diphenyl-3,5-dioxo-4-(2-phenylsulfinylethyl)pyrazolidine]
